{
  "source": "paper PMC9053626",
  "about": "(RSC Advances, 2020)",
  "key": {"[1]": {"system": "4T1 cells", "test": "MTT cytotoxicity assay", "assay_type": "cell-based, murine", "conditions": "Mus musculus", "summary_of_the_method": "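4T1 cells grown in 1640 medium with 5% FBS and 1% penicillin/streptomycin at 37 °C, 5% CO2. Seeded at 2000 cells/well for 24 h, then exposed to a range of test concentrations for 48 h or 72 h. Washed twice with cold PBS, given fresh medium plus MTT for 4 h, formazan dissolved in DMSO, A570 read. Inhibition rate calculated relative to untreated control absorbance.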"}, "[2]": {"system": "4T1 cell tumor-bearing xenograft model", "test": "In vivo antitumor study and histological evaluation", "parameters": "species or system female BABL/c mice", "summary_of_the_method": "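Orthotopic 4T1 model: 0.1 mL of 4T1 cells (1 × 107 mL−1) injected into the fourth pair of breast pads. At 50–100 mm3 tumours, mice randomised into three groups (n = 6). Killed day 14; heart, liver, lung, spleen, kidney and tumour fixed in 10% formaldehyde for H&E.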"}, "[3]": {"conditions": "release medium vs anhydrous ethanol; cited from earlier work"}},
  "data": [
    {"smiles": "C[C@H]1[C@@H](O)O[C@@H]2O[C@@]3(C)CC[C@H]4[C@H](C)CC[C@@H]1[C@@]24OO3", "note": "[DHA-Sol, Dihydroartemisinin]", "values": [
      {"measurement": "IC50", "setting": "[1]; 4T1, 48 h", "result": "2310 ± 100", "unit": "nM"},
      {"measurement": "IC50", "setting": "[1]; 4T1, 72 h", "result": "620 ± 20", "unit": "nM"},
      {"measurement": "tumor volume", "setting": "[2]; after 14 days, i.v. 0.07 mmol DHA kg^−1 on days 1, 3, 5, 7, 9, saline group 3309.68 ± 441.61", "result": "867.27 ± 117.43", "unit": "mm^3"},
      {"measurement": "body weight change versus saline group", "setting": "[2]; end of the experiment, p > 0.1", "result": "a significant change in the body weight of rats was not observed"},
      {"measurement": "survival of mice during the experiment", "setting": "[2]; n = 6 per group, 0.07 mmol DHA kg^−1 i.v. five times", "result": "two mice treated with the DHA-Sol group died during the experiment"},
      {"measurement": "stability of DHA in the release medium", "setting": "[3]", "result": "degraded quickly in the release medium"}
    ]}
  ]
}
